Results on 2 compounds are retold here after ChEMBL document CHEMBL4613315, “Design of First-in-Class Dual EZH2/HDAC Inhibitor: Biochemical Activity and Biological Evaluation in Cancer Cells” (ACS Med Chem Lett, 2020).

pIC50: −log10 of the molar value.

As a reminder, the inhibition is the percentage by which the read-out fell short of the control. As a reminder, the pIC50 is the negative decadic logarithm of the IC50, by convention in mol/L.

Experiment [1] concerns U-937. Nature of the experiment: Cytotoxicity against human U937 cells assessed as combinational index measured at fraction affected value of 0.05 in presence of vorinostat at 1 uM incubated for 72 hrs by CellTiter-Glo Luminescent cell viability assay. Type of experiment: functional. A general note: In ATP-based viability assays light output follows the ATP content of the culture.

Experiment [2] can be described thus: Cytotoxicity against human RH4 cells assessed as combinational index measured at fraction affected value of 0.27 in presence of vorinostat at 10 uM incubated for 72 hrs by CellTiter-Glo Luminescent cell viability assay. Type of experiment: functional. Summed up:
(§1)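 Viability after 72 h of single-agent or combined treatment with the HDAC inhibitor (0.05–0.25 μM) and the EZH2 inhibitor. EZH2 inhibitor range: U937 5–25 μM; RH4 10–50 μM. Synergy was assessed by combination index and isobologram analysis.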

Experiment [3] concerns the target Histone-lysine N-methyltransferase EZH2 (Homo sapiens, UniProt Q15910). Nature of the experiment: Inhibition of EZH2 in human RH4 cells assessed as H3K27me3 level at 50 uM in presence of vorinostat incubated for 72 hrs by Western blot analysis (reference value: 1). Type of experiment: cell-based. Summed up: (§2)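 RH4 cells co-treated with EZH2 inhibitor at 50 μM plus HDAC inhibitor at 0.15 μM; Western blot after 72 or 96 h for H3K27me3 or acetyl-tubulin, vinculin loading control; densitometry normalized to loading control then DMSO vehicle.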

A short description of experiment [4]: Cytotoxicity against human RH4 cells assessed as combinational index measured at fraction affected value of 0.63 in presence of vorinostat at 50 uM incubated for 72 hrs by CellTiter-Glo Luminescent cell viability assay. Type of experiment: functional. In outline:
as §1

Experiment [5] concerns U-937. Put plainly: Cytotoxicity against human U937 cells assessed as reduction in cell viability at 25 uM incubated for 72 hrs by CellTiter-Glo Luminescent cell viability assay relative to control. In kind it is functional. Conditions: U-937, 72 h. Summed up:
as §1

For experiment [6], the target named is T1, Protein deacetylase HDAC6 (Homo sapiens) (UniProt Q9UBN7).
T1 sequence (whole entry): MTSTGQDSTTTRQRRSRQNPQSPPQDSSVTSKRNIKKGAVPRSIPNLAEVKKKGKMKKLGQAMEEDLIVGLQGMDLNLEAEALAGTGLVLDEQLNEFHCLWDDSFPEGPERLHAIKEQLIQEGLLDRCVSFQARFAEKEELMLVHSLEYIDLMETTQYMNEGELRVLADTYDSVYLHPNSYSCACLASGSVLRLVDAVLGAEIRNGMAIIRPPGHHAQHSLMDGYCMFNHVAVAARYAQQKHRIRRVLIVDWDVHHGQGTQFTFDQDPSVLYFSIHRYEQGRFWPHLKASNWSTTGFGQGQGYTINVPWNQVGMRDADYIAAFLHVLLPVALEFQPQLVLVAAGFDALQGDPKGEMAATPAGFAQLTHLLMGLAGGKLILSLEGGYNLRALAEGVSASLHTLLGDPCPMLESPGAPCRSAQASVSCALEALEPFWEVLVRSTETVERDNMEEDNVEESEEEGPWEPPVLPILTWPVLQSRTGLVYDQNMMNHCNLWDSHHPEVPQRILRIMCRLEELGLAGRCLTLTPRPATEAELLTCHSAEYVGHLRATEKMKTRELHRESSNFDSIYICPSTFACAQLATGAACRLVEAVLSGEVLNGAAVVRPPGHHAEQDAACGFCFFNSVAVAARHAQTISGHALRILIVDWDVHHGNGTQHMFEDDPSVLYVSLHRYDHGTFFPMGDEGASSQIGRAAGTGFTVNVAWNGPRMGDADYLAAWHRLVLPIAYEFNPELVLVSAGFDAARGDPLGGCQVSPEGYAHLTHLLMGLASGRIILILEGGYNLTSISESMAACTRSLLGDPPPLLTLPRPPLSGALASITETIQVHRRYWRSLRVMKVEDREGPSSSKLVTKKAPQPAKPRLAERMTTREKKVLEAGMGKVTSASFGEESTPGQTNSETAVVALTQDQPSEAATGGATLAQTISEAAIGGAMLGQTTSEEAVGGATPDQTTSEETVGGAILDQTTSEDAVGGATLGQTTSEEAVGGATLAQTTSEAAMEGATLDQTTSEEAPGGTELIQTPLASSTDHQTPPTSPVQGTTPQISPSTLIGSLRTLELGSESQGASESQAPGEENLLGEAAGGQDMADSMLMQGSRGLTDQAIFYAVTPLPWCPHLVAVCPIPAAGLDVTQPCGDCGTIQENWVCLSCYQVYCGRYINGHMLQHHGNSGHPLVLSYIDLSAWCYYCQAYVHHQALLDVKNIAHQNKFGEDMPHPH
Nature of the experiment: Inhibition of HDAC6 in human RH4 cells assessed as acetylated alpha-tubulin level at 50 uM in presence of vorinostat incubated for 72 hrs by Western blot analysis (reference value: 1). In kind it is cell-based. Summed up: as §2
For orientation: A western blot detects proteins with antibodies after separation by electrophoresis.

Experiment [7] in a line: Cytotoxicity against human RH4 cells assessed as reduction in cell viability at 50 uM in presence of vorinostat incubated for 72 hrs by CellTiter-Glo Luminescent cell viability assay relative to control. In kind it is functional. Conditions: Rh4, 72 h. In outline: as §1
A short description of experiment [8]: Cell cycle arrest in human RH4 cells assessed as G0/G1 accumulation at 14 uM incubated for 72 hrs by propidium iodide staining based flow cytometry (reference value: 46.2 %). Type of experiment: functional. For orientation: Flow cytometry measures light scatter and fluorescence of single cells or particles in a stream.
Experiment [9] addresses Histone deacetylase 4 (Homo sapiens, UniProt P56524). Put plainly: Inhibition of human recombinant HDAC4 using AMC-K(TFA)GL as substrate by fluorescence based assay.
Experiment [10] deals with U-937. Put plainly: Induction of apoptosis in human U937 cells assessed as necrotic cells at 25 uM incubated for 72 hrs by annexin V-FITC staining based flow cytometry (reference value: 0.5 %). Type of experiment: functional.
Experiment [11] has as its system U-937. Nature of the experiment: Cytotoxicity against human U937 cells assessed as reduction in cell viability incubated for 72 hrs by CellTiter-Glo Luminescent cell viability assay. Type of experiment: functional, cell-based. Conditions: U-937, 72 h.
A short description of experiment [12]: Induction of apoptosis in human RH4 cells assessed as late apoptotic cells at 28 uM incubated for 72 hrs by annexin V-FITC staining based flow cytometry (reference value: 2.1 %). Type of experiment: functional.
A short description of experiment [13]: Cytotoxicity against human RH4 cells assessed as reduction in cell viability incubated for 72 hrs by CellTiter-Glo Luminescent cell viability assay. In kind it is functional, cell-based. Conditions: Rh4, 72 h. In outline: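 Antiproliferative IC50 after 72 h of treatment. Values are means of three independent experiments, each measured in triplicate, ± SD.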

Experiment [14] deals with U-937. Nature of the experiment: Induction of apoptosis in human U937 cells assessed as early apoptotic cells at 25 uM incubated for 72 hrs by annexin V-FITC staining based flow cytometry (reference value: 3.4 %). In kind it is functional.
For experiment [15], the target named is Histone deacetylase 2 (Homo sapiens, UniProt Q92769).
Chain of Histone deacetylase 2 (Q92769 whole entry): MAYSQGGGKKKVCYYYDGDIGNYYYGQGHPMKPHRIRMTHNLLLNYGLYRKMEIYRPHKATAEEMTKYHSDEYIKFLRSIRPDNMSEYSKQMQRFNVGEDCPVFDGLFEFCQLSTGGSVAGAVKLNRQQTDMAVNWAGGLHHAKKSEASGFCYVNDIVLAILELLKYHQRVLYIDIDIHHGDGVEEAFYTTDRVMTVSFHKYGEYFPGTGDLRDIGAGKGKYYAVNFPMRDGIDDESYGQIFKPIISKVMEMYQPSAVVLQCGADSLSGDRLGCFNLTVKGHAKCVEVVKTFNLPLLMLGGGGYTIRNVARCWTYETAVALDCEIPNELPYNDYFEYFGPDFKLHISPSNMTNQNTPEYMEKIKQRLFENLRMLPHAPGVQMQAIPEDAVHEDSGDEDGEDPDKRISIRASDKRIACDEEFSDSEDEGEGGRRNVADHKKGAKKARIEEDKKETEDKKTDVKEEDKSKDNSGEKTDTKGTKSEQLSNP
The test system of experiment [16] is U-937. Put plainly: Cell cycle arrest in human U937 cells assessed as increase in subG1 accumulation incubated for 72 hrs by propidium iodide staining based assay. Type of experiment: functional.
Experiment [17] relates to U-937. Nature of the experiment: Cell cycle arrest in human U937 cells assessed as subG1 accumulation at 10 uM incubated for 72 hrs by propidium iodide staining based flow cytometry (reference value: 4.9 %).
A short description of experiment [18]: Cytotoxicity against human RH4 cells assessed as reduction in cell viability at 35 uM incubated for 96 hrs by CellTiter-Glo Luminescent cell viability assay relative to control. Type of experiment: functional. To be noted: Rh4, 96 h. Summed up:
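Viability of U937 (5–25 μM) and RH4 (5–35 μM) cells after 48, 72 and 96 h of treatment at increasing concentrations.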

Chain of Histone deacetylase 4 (P56524 whole entry): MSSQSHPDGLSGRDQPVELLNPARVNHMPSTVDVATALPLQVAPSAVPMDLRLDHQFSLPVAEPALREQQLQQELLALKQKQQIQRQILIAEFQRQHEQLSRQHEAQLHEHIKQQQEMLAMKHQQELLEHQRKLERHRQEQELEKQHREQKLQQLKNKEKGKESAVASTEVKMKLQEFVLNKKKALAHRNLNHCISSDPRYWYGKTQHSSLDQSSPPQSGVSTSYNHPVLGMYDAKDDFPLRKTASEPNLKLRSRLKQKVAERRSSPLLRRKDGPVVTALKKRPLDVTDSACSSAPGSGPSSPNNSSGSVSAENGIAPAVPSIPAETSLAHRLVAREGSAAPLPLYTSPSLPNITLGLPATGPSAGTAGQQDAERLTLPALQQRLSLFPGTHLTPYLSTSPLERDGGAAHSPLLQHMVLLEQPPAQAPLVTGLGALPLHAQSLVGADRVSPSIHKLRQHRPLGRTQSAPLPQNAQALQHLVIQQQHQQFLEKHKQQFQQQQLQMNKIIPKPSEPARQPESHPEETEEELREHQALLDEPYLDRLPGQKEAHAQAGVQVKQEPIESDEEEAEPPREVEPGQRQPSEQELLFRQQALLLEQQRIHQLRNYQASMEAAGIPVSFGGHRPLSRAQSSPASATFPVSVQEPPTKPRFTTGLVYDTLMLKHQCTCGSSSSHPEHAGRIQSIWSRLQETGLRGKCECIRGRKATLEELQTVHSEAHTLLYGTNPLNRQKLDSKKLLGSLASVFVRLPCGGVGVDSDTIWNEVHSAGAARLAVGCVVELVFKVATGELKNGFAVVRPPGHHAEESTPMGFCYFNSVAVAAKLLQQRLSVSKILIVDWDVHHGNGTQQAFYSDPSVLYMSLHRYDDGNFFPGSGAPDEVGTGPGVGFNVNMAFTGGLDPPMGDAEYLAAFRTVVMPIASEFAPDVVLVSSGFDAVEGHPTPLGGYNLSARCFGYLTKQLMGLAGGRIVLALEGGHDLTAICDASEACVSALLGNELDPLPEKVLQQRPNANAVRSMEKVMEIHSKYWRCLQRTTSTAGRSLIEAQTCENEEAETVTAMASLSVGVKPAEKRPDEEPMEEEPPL
Chain of Histone-lysine N-methyltransferase EZH2 (Q15910 whole entry, looked up): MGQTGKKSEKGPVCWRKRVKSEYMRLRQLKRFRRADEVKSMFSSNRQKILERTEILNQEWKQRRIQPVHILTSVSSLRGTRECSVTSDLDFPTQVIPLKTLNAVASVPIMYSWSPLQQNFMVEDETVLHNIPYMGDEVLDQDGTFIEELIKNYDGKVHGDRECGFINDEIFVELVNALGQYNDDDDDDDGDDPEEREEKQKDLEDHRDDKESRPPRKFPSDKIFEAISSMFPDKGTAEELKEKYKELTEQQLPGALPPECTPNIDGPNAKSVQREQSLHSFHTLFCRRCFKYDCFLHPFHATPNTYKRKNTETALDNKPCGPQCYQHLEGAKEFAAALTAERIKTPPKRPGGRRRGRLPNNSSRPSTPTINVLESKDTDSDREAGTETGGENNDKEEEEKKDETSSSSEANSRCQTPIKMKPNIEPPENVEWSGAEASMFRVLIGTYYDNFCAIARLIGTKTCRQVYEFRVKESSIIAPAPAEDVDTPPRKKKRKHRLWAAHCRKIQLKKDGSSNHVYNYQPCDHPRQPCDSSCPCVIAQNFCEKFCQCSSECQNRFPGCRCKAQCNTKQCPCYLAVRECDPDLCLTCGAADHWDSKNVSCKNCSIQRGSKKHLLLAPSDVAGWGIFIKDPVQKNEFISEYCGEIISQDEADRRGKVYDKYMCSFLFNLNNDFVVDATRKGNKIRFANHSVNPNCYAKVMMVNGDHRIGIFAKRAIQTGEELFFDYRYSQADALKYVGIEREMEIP

Regarding `Cc1cc(C)c(CNC(=O)c2cc(C)n(-c3ccccc3)c2C)c(=O)[nH]1`, the CI in experiment [1] came out at 3.34; in experiment [2] it was 0.64; in experiment [4], 0.54. Moreover, the fold change (FC) in experiment [3] was 0.02; in [6], 2.4. In addition, the inhibition at 25 µM in experiment [5] is 25%. Also, the inhibition at 50 µM in experiment [7] was over 60%.

On to `Cc1cc(C)c(CNC(=O)c2cc(C)n(-c3cccc(NC(=O)CCCCCCC(=O)NO)c3)c2C)c(=O)[nH]1`, for which the Activity was 47.2% in experiment [8]; 0.3% in [10]; 4.4% in experiment [12]; 23.3% in experiment [14]; “Dose-dependent effect” in experiment [16]; 8.2% in [17]. In addition, the pIC50 is 4.43 in experiment [9], 5.05 in experiment [11], 4.89 in experiment [13] and 5.88 in experiment [15]. Besides, the inhibition at 35 µM in experiment [18] was 90%.
